Test [1] addresses Focal adhesion kinase 1 (Homo sapiens) (UniProt Q05397). In words: Inhibition of FAK assessed as residual activity at 10 uM relative to control.
Test [2] deals with Tyrosine-protein kinase Lyn (Homo sapiens) (UniProt P07948). In words: Inhibition of LYN assessed as residual activity at 10 uM relative to control.
The subject of a further test is Mus musculus. As to the kind of experiment: Inhibition of LRRK2 in mouse assessed as inhibition of Ser910 autophosphorylation in kidney at 100 mg/kg, ip by immunoblot method. On the set-up: dose 100 mg/kg. It counts as functional, organism-based.
Test [3] concerns the target Mitogen-activated protein kinase 11 (Homo sapiens) (UniProt Q15759). In words: Inhibition of p38-beta assessed as residual activity at 10 uM relative to control.
For test [4], the target named is Serine/threonine-protein kinase WNK3 (Homo sapiens) (UniProt Q9BYP7). In words: Inhibition of WNK3 assessed as residual activity at 10 uM relative to control.
Test [5] deals with Receptor-interacting serine/threonine-protein kinase 2 (Homo sapiens) (UniProt O43353). In words: Inhibition of RIPK2 assessed as residual activity at 10 uM relative to control.
The target in test [6] is Insulin receptor (Homo sapiens) (UniProt P06213). As to the kind of experiment: Inhibition of INSR assessed as residual activity at 10 uM relative to control.
The target in test [7] is Serine/threonine-protein kinase MRCK beta (Homo sapiens) (UniProt Q9Y5S2). As to the kind of experiment: Inhibition of MRCKB assessed as residual activity at 10 uM relative to control.
Test [8] concerns the target T1, Mitogen-activated protein kinase kinase kinase 7 (Homo sapiens) (UniProt O43318).
T1 sequence (whole entry): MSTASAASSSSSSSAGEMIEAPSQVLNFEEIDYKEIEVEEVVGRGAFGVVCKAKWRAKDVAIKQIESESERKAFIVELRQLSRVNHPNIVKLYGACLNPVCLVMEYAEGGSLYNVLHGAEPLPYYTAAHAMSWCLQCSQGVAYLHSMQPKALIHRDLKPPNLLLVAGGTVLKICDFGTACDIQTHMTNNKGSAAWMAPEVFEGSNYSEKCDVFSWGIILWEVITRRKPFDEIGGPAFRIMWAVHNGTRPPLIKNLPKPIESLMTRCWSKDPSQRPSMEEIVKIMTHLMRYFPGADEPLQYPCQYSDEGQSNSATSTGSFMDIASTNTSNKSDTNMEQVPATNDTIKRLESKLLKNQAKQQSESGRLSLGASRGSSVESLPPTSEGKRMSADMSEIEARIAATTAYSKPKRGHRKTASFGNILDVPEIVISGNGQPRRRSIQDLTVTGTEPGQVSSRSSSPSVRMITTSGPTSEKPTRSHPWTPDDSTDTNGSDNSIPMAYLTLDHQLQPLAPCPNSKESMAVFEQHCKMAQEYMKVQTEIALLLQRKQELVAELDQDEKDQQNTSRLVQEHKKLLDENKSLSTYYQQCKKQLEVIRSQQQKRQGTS
In words: Inhibition of TAK1 assessed as residual activity at 10 uM relative to control.

The target in test [9] is Death-associated protein kinase 1 (Homo sapiens) (UniProt P53355). In words: Inhibition of DAPK1 assessed as residual activity at 10 uM relative to control. A digest of the protocol:
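Competition kinase-binding assay (KINOMEscan) across a non-redundant panel of 329 kinases beyond the radiometric panel; residual binding expressed relative to control.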

For test [10], the target named is Mitogen-activated protein kinase 13 (Homo sapiens) (UniProt O15264). In words: Inhibition of p38-delta assessed as residual activity at 10 uM relative to control.
In test [11] the target is Calcium/calmodulin-dependent protein kinase type II subunit delta (Homo sapiens) (UniProt Q13557). In words: Inhibition of CAMK2D assessed as residual activity at 10 uM relative to control.
The target in test [12] is Tyrosine-protein kinase CSK (Homo sapiens) (UniProt P41240). In words: Inhibition of CSK assessed as residual activity at 1 uM. In short, it runs like this: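 Radioactivity-based enzymatic assay against a panel of 131 kinases (Dundee profiling). Activity remaining was measured with compound present at the stated concentration.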
Test [13] addresses Serine/threonine-protein kinase WNK1 (Homo sapiens) (UniProt Q9H4A3). As to the kind of experiment: Inhibition of WNK1 assessed as residual activity at 10 uM relative to control.
The target of test [14] is T2, NUAK family SNF1-like kinase 1 (Homo sapiens) (UniProt O60285).
T2 sequence (whole entry): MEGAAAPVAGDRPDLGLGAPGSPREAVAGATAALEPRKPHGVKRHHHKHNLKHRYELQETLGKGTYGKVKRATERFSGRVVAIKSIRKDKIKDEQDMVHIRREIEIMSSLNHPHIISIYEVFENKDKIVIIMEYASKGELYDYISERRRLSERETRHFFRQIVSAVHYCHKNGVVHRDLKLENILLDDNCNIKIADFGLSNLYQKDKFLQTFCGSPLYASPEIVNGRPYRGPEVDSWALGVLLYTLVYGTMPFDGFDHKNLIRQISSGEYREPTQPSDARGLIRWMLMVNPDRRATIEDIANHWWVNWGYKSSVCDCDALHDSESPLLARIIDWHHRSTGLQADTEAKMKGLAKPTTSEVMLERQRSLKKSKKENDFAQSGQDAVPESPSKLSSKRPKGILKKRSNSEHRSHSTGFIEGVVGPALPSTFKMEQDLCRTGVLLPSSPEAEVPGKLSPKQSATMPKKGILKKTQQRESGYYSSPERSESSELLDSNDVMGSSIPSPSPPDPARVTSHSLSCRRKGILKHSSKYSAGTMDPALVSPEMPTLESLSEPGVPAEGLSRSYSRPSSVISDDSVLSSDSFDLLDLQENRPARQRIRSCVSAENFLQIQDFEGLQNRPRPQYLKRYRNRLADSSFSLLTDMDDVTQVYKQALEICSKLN
As to the kind of experiment: Inhibition of NUAK1 assessed as residual activity at 10 uM.

The target in test [15] is Dual serine/threonine and tyrosine protein kinase (Homo sapiens) (UniProt Q6XUX3). In words: Inhibition of RIPK5 assessed as residual activity at 10 uM relative to control.
Test [16] has as its target Serine/threonine-protein kinase WNK1 (Homo sapiens) (UniProt Q9H4A3). In words: Inhibition of WNK1 assessed as residual activity at 1 uM.
Test [17] addresses T3, Serine/threonine-protein kinase STK11 (Homo sapiens) (UniProt Q15831).
T3 sequence (whole entry): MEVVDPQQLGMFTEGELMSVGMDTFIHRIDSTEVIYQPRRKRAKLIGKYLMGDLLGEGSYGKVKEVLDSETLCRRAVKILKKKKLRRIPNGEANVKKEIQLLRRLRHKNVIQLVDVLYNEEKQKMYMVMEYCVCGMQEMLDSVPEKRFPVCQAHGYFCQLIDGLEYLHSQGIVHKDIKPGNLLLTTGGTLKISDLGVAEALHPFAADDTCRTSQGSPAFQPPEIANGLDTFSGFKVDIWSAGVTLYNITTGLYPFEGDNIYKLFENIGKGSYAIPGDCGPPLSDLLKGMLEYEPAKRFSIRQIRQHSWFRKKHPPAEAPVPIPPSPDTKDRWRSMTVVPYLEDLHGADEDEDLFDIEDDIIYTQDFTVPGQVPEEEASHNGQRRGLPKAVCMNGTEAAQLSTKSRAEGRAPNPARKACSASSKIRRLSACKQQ
In words: Inhibition of LKB1 assessed as residual activity at 1 uM.

Molecules are shown by their SMILES. The source made the active and inactive calls. The rule behind the calls is not given here.

Chain of Serine/threonine-protein kinase WNK1 (Homo sapiens) (Q9H4A3 whole entry, looked up): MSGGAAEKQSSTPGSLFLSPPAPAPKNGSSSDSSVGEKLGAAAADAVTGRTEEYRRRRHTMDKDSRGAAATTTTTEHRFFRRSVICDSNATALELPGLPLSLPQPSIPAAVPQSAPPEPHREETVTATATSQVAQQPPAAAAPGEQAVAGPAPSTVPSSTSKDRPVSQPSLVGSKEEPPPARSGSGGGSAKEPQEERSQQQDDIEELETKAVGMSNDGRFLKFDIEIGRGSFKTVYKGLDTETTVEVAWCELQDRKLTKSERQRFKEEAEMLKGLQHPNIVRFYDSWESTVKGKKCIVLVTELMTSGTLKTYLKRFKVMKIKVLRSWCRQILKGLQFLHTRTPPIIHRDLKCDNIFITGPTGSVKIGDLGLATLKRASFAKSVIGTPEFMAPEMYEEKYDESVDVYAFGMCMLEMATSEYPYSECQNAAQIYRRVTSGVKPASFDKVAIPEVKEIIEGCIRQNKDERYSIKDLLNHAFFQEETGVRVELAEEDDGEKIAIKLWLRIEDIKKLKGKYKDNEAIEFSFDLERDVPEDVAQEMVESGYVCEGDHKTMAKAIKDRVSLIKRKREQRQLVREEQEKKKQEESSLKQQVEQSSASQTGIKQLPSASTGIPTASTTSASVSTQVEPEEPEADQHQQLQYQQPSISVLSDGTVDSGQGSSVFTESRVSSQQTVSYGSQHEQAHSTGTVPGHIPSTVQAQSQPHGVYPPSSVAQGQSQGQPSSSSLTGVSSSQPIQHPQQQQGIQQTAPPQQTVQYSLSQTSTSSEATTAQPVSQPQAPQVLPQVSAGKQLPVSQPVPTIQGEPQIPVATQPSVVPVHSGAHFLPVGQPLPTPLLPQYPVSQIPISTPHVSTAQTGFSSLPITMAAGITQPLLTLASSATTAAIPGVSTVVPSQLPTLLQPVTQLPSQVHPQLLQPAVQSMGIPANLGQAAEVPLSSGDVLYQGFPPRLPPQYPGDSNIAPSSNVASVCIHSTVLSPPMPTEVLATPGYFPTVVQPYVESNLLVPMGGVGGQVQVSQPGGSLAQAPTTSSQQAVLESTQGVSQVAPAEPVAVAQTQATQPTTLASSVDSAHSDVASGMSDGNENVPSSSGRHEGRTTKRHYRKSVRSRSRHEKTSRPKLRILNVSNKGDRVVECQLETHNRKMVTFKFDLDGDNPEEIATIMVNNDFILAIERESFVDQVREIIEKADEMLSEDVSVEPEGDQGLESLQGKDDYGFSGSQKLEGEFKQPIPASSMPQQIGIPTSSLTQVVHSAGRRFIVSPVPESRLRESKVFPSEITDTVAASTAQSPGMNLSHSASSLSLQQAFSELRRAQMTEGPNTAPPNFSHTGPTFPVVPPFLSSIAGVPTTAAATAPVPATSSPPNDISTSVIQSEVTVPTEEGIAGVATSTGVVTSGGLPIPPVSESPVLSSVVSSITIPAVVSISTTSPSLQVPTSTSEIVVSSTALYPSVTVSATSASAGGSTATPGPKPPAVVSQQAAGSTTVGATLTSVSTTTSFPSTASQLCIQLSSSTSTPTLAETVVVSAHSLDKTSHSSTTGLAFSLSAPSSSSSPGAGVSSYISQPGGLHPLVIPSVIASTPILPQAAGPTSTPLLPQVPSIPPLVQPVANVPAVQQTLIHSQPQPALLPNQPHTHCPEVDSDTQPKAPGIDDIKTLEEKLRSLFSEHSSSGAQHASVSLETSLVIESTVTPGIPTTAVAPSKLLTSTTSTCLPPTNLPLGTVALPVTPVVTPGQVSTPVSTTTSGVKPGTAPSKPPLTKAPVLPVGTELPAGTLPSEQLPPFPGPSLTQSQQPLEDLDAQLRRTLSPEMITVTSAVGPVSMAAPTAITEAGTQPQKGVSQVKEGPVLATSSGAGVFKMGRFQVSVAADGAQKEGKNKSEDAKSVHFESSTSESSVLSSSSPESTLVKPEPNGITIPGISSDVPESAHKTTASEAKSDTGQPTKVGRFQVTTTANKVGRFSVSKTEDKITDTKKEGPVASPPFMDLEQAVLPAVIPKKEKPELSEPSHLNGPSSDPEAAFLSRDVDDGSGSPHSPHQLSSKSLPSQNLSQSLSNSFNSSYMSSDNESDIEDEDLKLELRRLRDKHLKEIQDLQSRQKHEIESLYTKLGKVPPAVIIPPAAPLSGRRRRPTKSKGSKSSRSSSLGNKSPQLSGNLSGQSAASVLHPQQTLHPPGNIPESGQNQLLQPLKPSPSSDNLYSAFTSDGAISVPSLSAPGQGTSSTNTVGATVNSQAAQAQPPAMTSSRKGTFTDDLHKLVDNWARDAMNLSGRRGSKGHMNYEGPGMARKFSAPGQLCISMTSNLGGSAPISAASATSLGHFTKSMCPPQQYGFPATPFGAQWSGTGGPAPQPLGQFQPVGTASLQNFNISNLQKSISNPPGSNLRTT
Chain of Insulin receptor (Homo sapiens) (P06213 28-758 limits assumed): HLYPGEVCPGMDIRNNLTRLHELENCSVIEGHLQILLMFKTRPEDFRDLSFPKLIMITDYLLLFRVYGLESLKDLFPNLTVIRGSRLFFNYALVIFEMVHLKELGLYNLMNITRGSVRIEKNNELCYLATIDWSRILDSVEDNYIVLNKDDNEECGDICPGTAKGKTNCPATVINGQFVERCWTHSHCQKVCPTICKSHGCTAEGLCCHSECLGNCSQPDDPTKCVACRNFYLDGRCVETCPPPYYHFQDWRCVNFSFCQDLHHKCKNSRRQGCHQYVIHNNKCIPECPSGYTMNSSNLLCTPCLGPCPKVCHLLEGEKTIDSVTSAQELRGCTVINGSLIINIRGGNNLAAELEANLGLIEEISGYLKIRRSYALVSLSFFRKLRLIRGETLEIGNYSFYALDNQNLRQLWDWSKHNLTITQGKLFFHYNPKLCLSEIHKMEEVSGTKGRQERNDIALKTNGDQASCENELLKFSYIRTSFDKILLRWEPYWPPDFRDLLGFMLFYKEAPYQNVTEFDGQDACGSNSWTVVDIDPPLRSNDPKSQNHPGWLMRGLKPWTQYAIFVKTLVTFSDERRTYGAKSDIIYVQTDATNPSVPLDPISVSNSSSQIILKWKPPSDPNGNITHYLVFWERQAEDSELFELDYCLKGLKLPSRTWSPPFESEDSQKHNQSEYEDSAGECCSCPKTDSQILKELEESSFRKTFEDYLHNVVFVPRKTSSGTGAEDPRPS
Chain of Insulin receptor (Homo sapiens) (P06213 763-1382 limits assumed): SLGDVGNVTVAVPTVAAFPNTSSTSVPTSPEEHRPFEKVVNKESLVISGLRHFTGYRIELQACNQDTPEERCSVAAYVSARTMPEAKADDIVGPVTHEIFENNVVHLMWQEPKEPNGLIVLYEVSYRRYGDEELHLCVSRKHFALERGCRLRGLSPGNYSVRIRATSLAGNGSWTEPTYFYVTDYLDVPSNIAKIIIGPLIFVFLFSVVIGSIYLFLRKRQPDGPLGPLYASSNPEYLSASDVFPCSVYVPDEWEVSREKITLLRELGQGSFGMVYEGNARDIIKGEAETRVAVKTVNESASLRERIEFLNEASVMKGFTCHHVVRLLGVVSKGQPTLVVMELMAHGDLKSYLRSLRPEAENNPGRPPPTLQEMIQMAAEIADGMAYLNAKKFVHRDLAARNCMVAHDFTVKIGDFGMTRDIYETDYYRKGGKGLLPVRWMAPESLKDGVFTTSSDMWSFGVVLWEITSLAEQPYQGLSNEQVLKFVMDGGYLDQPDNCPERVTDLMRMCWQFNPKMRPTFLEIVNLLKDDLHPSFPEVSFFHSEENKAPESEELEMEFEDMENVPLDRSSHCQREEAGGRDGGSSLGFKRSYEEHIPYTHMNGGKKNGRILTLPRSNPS
Chain of Tyrosine-protein kinase CSK (Homo sapiens) (P41240 2-450 limits assumed): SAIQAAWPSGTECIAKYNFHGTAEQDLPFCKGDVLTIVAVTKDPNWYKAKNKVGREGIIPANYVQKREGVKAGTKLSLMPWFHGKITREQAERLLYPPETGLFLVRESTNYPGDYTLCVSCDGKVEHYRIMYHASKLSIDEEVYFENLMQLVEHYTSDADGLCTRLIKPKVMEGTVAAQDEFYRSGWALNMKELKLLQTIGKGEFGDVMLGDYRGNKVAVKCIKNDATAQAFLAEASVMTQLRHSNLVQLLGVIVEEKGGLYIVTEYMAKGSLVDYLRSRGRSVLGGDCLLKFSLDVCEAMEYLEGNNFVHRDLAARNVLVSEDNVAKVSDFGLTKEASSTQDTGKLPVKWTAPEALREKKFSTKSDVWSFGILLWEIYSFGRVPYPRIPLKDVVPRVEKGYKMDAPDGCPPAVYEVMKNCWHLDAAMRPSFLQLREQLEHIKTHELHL
Chain of Dual serine/threonine and tyrosine protein kinase (Homo sapiens) (Q6XUX3 whole entry): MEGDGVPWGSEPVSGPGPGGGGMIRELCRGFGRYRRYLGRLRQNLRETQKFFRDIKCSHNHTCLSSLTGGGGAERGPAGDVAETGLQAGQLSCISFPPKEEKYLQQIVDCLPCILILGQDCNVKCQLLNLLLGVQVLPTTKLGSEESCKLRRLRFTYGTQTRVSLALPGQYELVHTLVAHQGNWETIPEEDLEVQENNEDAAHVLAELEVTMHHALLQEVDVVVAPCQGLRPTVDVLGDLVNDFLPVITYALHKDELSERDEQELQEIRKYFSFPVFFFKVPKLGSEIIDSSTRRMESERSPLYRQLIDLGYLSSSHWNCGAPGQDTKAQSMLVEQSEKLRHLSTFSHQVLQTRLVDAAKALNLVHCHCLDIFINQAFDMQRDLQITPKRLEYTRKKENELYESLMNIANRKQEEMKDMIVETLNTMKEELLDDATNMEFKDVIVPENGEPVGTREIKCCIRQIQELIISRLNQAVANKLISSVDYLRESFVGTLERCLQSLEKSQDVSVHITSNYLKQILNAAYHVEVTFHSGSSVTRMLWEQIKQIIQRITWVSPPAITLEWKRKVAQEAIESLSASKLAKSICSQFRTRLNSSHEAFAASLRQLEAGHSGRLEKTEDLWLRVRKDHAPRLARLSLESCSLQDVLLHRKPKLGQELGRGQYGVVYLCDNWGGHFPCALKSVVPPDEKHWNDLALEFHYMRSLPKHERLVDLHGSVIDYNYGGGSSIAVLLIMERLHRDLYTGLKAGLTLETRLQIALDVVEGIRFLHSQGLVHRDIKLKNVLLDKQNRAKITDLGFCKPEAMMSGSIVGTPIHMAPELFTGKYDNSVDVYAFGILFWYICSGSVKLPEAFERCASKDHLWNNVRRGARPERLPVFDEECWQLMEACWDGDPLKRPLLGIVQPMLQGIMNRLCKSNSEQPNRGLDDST

Take `O=C(Nc1cccnc1)c1cc(-c2ccnc(F)c2)ccc1OCc1ccccc1`: the Activity in test [1] was determined as 63%; in test [2] it was 73%; in test [3] it was 74%; in test [4], 62%; in test [5], 53%; in test [6], 44%. For the same molecule, the Activity in test [7] was determined as 59%; in test [8], 59%; in [9], 40%; in [10], 75%; in test [11], 64%; in test [12] it was 104%. The Activity in test [13] came to 61%; in [14], 58%; in test [15], 69%; in test [16], 104%; in test [17], 97%. Moreover, the inhibition result in the test on Mus musculus is “Active”.

Source of the values: ChEMBL document CHEMBL2203081 (Bioorg Med Chem Lett, 2012).
